{
  "source": "ChEMBL document CHEMBL1140859",
  "about": "“Design and synthesis of some thiazolyl and thiadiazolyl derivatives of antipyrine as potential non-acidic anti-inflammatory, analgesic and antimicrobial agents” (Bioorg Med Chem, 2009)",
  "key": {"[1]": {"system": "Rattus norvegicus", "assay": "Antiinflammatory activity against formalin-induced paw edema in anaesthetized Albino rat acute inflammatory model at 10 mg/kg, po dosed 1 hr before formalin challenge assessed after 1 hr", "format": "functional", "method_in_brief": "(§1)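 Rats in groups of five plus control; test compounds 20 mg/kg po, diclofenac Na 10 mg/kg po, given 1 h before 0.1 mL 2% formalin injected subplantar into left hind paw under light ether anaesthesia. Paw volume by water plethysmometer at 0 and 1, 2, 3, 4 h after formalin; % anti-inflammatory activity versus control; mean ± SE, N = 5.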"}, "[2]": {"system": "Rattus norvegicus", "assay": "Antiinflammatory activity against formalin-induced paw edema in anaesthetized Albino rat acute inflammatory model at 10 mg/kg, po dosed 1 hr before formalin challenge assessed after 2 hrs", "format": "functional", "method_in_brief": "as §1"}, "[3]": {"system": "Rattus norvegicus", "assay": "Antiinflammatory activity against formalin-induced paw edema in anaesthetized Albino rat acute inflammatory model at 10 mg/kg, po dosed 1 hr before formalin challenge assessed after 3 hrs", "format": "functional", "method_in_brief": "as §1"}, "[4]": {"system": "Rattus norvegicus", "assay": "Antiinflammatory activity against formalin-induced paw edema in anaesthetized Albino rat acute inflammatory model at 10 mg/kg, po dosed 1 hr before formalin challenge assessed after 4 hrs", "format": "functional", "method_in_brief": "as §1"}, "[5]": {"system": "Rattus norvegicus", "assay": "Antiinflammatory activity against formalin-induced paw edema in anaesthetized Albino rat sub-acute inflammatory model at 10 mg/kg, po measured on day 1", "format": "functional", "method_in_brief": "(§2)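 Sub-acute paw edema: test compounds 20 mg/kg po daily for 7 days, diclofenac Na 10 mg/kg po; 0.1 mL 2% formalin injected subplantar into left hind paw under light ether anaesthesia on days 1 and 3, 1 h after dosing. Paw volume measured on day 1 and day 8; % anti-inflammatory activity; N = 5 rats.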"}, "[6]": {"system": "Rattus norvegicus", "assay": "Antiinflammatory activity against formalin-induced paw edema in anaesthetized Albino rat sub-acute inflammatory model at 10 mg/kg, po for 7 days measured on day 8", "format": "functional", "method_in_brief": "as §2"}, "[7]": {"system": "Rattus norvegicus", "assay": "Antiinflammatory activity against turpentine oil-induced granuloma pouch in anaesthetized Albino rat sub-acute inflammatory model at 10 mg/kg, po 1 hr before turpentine oil challenge for 7 days assessed after 8 days", "format": "functional", "method_in_brief": "(§3)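 Dorsal subcutaneous pouch made in ether-anaesthetised rats with 2 mL air, then 0.5 mL turpentine oil. Test compounds 20 mg/kg po, diclofenac Na 10 mg/kg po, started 1 h before turpentine and continued 7 days. Exudate aspirated on day 8 under anaesthesia; volume measured; % inhibition = (Vcontrol − Vtreated)/Vcontrol × 100; N = 5.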"}, "[8]": {"system": "Rattus norvegicus", "assay": "Toxicity in Albino rat assessed as induction of gastric ulceration at 300 mg/kg, po twice a day after 2 hrs", "format": "organism-based, Stomach", "set-up": "dose 300 mg/kg, route oral", "conditions": "in vivo", "method_in_brief": "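Male albino rats (180–200 g), five per group, fasted 12 h with water ad libitum. Oral dosing at 300 mg/kg; the results text gives two doses at a 2 h interval, while the methods give two equal doses at 0 and 12 h over three days. Controls received 1% gum acacia orally. Rats were killed with ether 6 h after the last dose, and stomachs were inspected grossly for ulceration and hyperemia.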"}, "[9]": {"system": "Rattus norvegicus", "assay": "Analgesic activity in Albino rat assessed as tail withdrawal response at 10 mg/kg, po after 1 hr", "format": "functional", "method_in_brief": "(§4)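 Male albino rats, 120–150 g, groups of five plus untreated control; test compounds 20 mg/kg po, diclofenac Na 10 mg/kg po. Tail immersed in 55 °C water; withdrawal reaction time read 1, 2 and 3 h after dosing; percentage increase in reaction time over basal computed; mean ± SE of five animals.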"}, "[10]": {"system": "Rattus norvegicus", "assay": "Analgesic activity in Albino rat assessed as tail withdrawal response at 10 mg/kg, po after 2 hrs", "format": "functional", "method_in_brief": "as §4"}, "[11]": {"system": "Rattus norvegicus", "assay": "Analgesic activity in Albino rat assessed as tail withdrawal response at 10 mg/kg, po after 3 hrs", "format": "functional", "method_in_brief": "as §4"}, "[12]": {"system": "Rattus norvegicus", "assay": "Antiinflammatory activity against formalin-induced paw edema in anaesthetized Albino rat acute inflammatory model at 20 mg/kg, po dosed 1 hr before formalin challenge assessed after 1 hr", "format": "functional", "method_in_brief": "as §1"}, "[13]": {"system": "Rattus norvegicus", "assay": "Antiinflammatory activity against formalin-induced paw edema in anaesthetized Albino rat acute inflammatory model at 20 mg/kg, po dosed 1 hr before formalin challenge assessed after 2 hrs", "format": "functional", "method_in_brief": "as §1"}, "[14]": {"system": "Rattus norvegicus", "assay": "Antiinflammatory activity against formalin-induced paw edema in anaesthetized Albino rat acute inflammatory model at 20 mg/kg, po dosed 1 hr before formalin challenge assessed after 3 hrs", "format": "functional", "method_in_brief": "as §1"}, "[15]": {"system": "Rattus norvegicus", "assay": "Antiinflammatory activity against formalin-induced paw edema in anaesthetized Albino rat acute inflammatory model at 20 mg/kg, po dosed 1 hr before formalin challenge assessed after 4 hrs", "format": "functional", "method_in_brief": "as §1"}, "[16]": {"system": "Rattus norvegicus", "assay": "Antiinflammatory activity against formalin-induced paw edema in anaesthetized Albino rat sub-acute inflammatory model at 20 mg/kg, po measured on day 1", "format": "functional", "method_in_brief": "as §2"}, "[17]": {"system": "Rattus norvegicus", "assay": "Antiinflammatory activity against formalin-induced paw edema in anaesthetized Albino rat sub-acute inflammatory model at 20 mg/kg, po for 7 days measured on day 8", "format": "functional", "method_in_brief": "as §2"}, "[18]": {"system": "Rattus norvegicus", "assay": "Antiinflammatory activity against turpentine oil-induced granuloma pouch in anaesthetized Albino rat sub-acute inflammatory model at 20 mg/kg, po 1 hr before turpentine oil challenge for 7 days assessed after 8 days", "format": "functional", "method_in_brief": "as §3"}, "[19]": {"assay": "Acute toxicity in Albino rat after 24 hrs", "format": "organism-based", "conditions": "in vivo, read-out: ALD50", "method_in_brief": "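Male rats, 180–200 g, groups of five, fasted 24 h before dosing; compounds given orally in graded doses of 0.1–3.0 g/kg; mortality recorded at each dose level after 24 h to estimate approximate acute lethal dose (ALD50).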"}, "[20]": {"system": "Rattus norvegicus", "assay": "Analgesic activity in Albino rat assessed as tail withdrawal response at 20 mg/kg, po after 1 hr", "format": "functional", "method_in_brief": "as §4"}, "[21]": {"system": "Rattus norvegicus", "assay": "Analgesic activity in Albino rat assessed as tail withdrawal response at 20 mg/kg, po after 2 hrs", "format": "functional", "method_in_brief": "as §4"}, "[22]": {"system": "Rattus norvegicus", "assay": "Analgesic activity in Albino rat assessed as tail withdrawal response at 20 mg/kg, po after 3 hrs", "format": "functional", "method_in_brief": "as §4"}, "[23]": {"system": "Staphylococcus aureus", "assay": "Antimicrobial activity against Staphylococcus aureus ATCC 6538 after 24 hrs by twofold serial dilution method", "format": "functional", "conditions": "ATCC 6538, 24 h", "method_in_brief": "(§5)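 Broth microdilution in Müller–Hinton broth on compounds with agar-diffusion inhibition zones ≥14 mm (disks with 1 mg/mL in DMSO, 37 °C, 24 h, triplicate).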"}, "[24]": {"system": "Bacillus subtilis", "assay": "Antimicrobial activity against Bacillus subtilis NRRL B-14819 after 24 hrs by twofold serial dilution method", "format": "functional", "method_in_brief": "as §5"}, "[25]": {"system": "Micrococcus luteus", "assay": "Antimicrobial activity against Micrococcus luteus ATCC 21881 after 24 hrs by twofold serial dilution method", "format": "functional", "conditions": "ATCC 21881, 24 h", "method_in_brief": "as §5"}, "[26]": {"system": "Escherichia coli", "assay": "Antimicrobial activity against Escherichia coli ATCC 25922 after 24 hrs by twofold serial dilution method", "format": "functional", "conditions": "ATCC 25922, 24 h", "method_in_brief": "as §5"}, "[27]": {"system": "Pseudomonas aeruginosa", "assay": "Antimicrobial activity against Pseudomonas aeruginosa ATCC 27853 after 24 hrs by twofold serial dilution method", "format": "functional", "conditions": "ATCC 27853, 24 h", "method_in_brief": "as §5"}, "[28]": {"system": "Klebsiella pneumoniae", "assay": "Antimicrobial activity against Klebsiella pneumoniae clinical isolate after 24 hrs by twofold serial dilution method", "format": "functional", "method_in_brief": "as §5"}},
  "data": [
    {"smiles": "O=C([O-])Cc1ccccc1Nc1c(Cl)cccc1Cl.[Na+]", "note": "[DICLOFENAC SODIUM]", "values": [
      {"measurement": "Activity", "setting": "[1]", "value": 17, "unit": "%"},
      {"measurement": "Activity", "setting": "[2]", "value": 40, "unit": "%"},
      {"measurement": "Activity", "setting": "[3]", "value": 44, "unit": "%"},
      {"measurement": "Activity", "setting": "[4]", "value": 45, "unit": "%"},
      {"measurement": "Activity", "setting": "[5]", "value": 40, "unit": "%"},
      {"measurement": "Activity", "setting": "[6]", "value": 46, "unit": "%"},
      {"measurement": "Activity", "setting": "[7]", "value": 73, "unit": "%"},
      {"measurement": "Activity", "setting": "[8]", "value": "Toxic"},
      {"measurement": "Activity", "setting": "[9]", "value": 26, "unit": "%"},
      {"measurement": "Activity", "setting": "[10]", "value": 55, "unit": "%"},
      {"measurement": "Activity", "setting": "[11]", "value": 79, "unit": "%"}
    ]},
    {"smiles": "Cc1c(NC(=O)c2sc(=S)n(-c3ccccc3)c2NC(=S)Nc2ccccc2)c(=O)n(-c2ccccc2)n1C", "values": [
      {"measurement": "Activity", "setting": "[12]", "value": 30, "unit": "%"},
      {"measurement": "Activity", "setting": "[13]", "value": 37, "unit": "%"},
      {"measurement": "Activity", "setting": "[14]", "value": 41, "unit": "%"},
      {"measurement": "Activity", "setting": "[15]", "value": 40, "unit": "%"},
      {"measurement": "Activity", "setting": "[16]", "value": 40, "unit": "%"},
      {"measurement": "Activity", "setting": "[17]", "value": 39, "unit": "%"},
      {"measurement": "Activity", "setting": "[18]", "value": 65, "unit": "%"},
      {"measurement": "Activity", "setting": "[8]", "value": "Non-toxic"},
      {"measurement": "LD50 at 24 h", "setting": "[19]", "value": "> 3000", "unit": "mg/kg"},
      {"measurement": "Activity", "setting": "[20]", "value": 48, "unit": "%"},
      {"measurement": "Activity", "setting": "[21]", "value": 70, "unit": "%"},
      {"measurement": "Activity", "setting": "[22]", "value": 82, "unit": "%"},
      {"measurement": "MIC", "setting": "[23]", "value": 50, "unit": "µg/mL"},
      {"measurement": "MIC", "setting": "[24]", "value": 12.5, "unit": "µg/mL"},
      {"measurement": "MIC", "setting": "[25]", "value": 50, "unit": "µg/mL"},
      {"measurement": "MIC", "setting": "[26]", "value": 50, "unit": "µg/mL"},
      {"measurement": "MIC", "setting": "[27]", "value": 50, "unit": "µg/mL"},
      {"measurement": "MIC", "setting": "[28]", "value": 50, "unit": "µg/mL"}
    ]}
  ]
}
